Screens from PubChem.
RGS4 block: human RGS4 inhibition; P49798; HEK293 M3R/RGS4 inducible, Fluo-4 calcium flux; stronger effect = higher value; triggered by carbachol at its EC20; B-score at 10 µM; 0.45% of 310,000 active;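 active = B-score, a plate-corrected calcium signal, over three deviations above library mean, with baseline fluorescence within five deviations of library mean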;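 also: RGS4 expression induced by doxycycline in cells with stable M3 receptor; B-score is computed from the integrated fluorescence ratio over baseline after carbachol; higher B-score means a larger calcium signal and so more RGS4 inhibition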
Target sequence (P49798 whole entry, looked up): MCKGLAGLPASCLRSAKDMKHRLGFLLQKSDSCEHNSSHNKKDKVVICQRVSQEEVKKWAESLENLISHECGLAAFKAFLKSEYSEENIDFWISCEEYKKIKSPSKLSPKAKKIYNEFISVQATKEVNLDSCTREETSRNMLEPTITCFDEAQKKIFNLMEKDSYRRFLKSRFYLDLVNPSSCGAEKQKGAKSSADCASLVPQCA
MrgX1 antagonist: human MrgX1 receptor antagonism, primary screen; Q96LB2; MRGX1-HEK293 calcium flux, Fluo-4, BAM8-22 antagonism; stronger effect = lower value; B-score at 10 µM; 1.3% of 310,000 active;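 active = calcium-response B-score plate-corrected more than 3 library SD below zero, starting fluorescence within 5 deviations, no agonist response on first addition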;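 also: peak minus trough fluorescence over baseline after final BAM8-22 challenge near maximal dose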
Target sequence (Q96LB2 whole entry, looked up): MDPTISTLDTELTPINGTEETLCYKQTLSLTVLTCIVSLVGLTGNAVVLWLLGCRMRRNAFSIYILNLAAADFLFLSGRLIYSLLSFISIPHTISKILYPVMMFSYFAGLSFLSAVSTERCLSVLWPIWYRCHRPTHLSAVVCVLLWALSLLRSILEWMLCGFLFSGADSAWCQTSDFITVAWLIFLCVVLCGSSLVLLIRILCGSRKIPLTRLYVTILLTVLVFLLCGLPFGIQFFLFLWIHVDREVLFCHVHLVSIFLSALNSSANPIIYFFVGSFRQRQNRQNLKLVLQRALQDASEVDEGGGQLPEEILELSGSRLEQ
MrgX1 PAM: allosterically activates human MrgX1 receptor signaling. MrgX1-HEK293, Fluo-4 calcium flux, FDSS; stronger effect = higher value. 0.63% of 310,000 active. B-score at 10 µM;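 active = plate-corrected calcium response at least 3 library SD above typical, normal starting fluorescence, not activating the receptor alone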;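 also: compound read alongside a low EC10 to EC30 dose of BAM8-22 agonist; peak minus trough fluorescence over baseline measured at the second addition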
RGS4 act: potentiators or activators of RGS4 | AID 463111 | HEK293 M3R/inducible RGS4, carbachol calcium flux Fluo4; stronger effect = lower value | B-score at 10 µM | 0.92% of 310,000 active;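 active = B-score of the integrated calcium signal more than 4 SD below the library mean, with starting fluorescence not abnormally high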;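 also: negative B-score means reduced calcium response which marks RGS4 activation or potentiation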
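Assay system: HEK293 FlpIn-TREx cells, stable M3R, doxycycline-inducible RGS4 / Probe or stimulus: carbachol, ECmax concentration / Times: overnight RGS4 induction, 30 min dye load 37 °C, 20 min compound RT / Signal: kinetic calcium fluorescence imaging with Fluo4-AM dye, 2 µM / Measure: Agonist-evoked peak-minus-minimum fluorescence over baseline, integrated ratio, B score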
MrgX1 agonist: agonists of human MrgX1 receptor; 0.44% of 310,000 active; MrgX1-HEK293 cells, Fluo-4 calcium fluorescence, agonist mode; stronger effect = higher value; Q96LB2; B-score at 10 µM;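 active = calcium response B-score plate-corrected fluorescence ratio at least 3 library SD, with starting fluorescence B-score inside 5 SD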
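times = overnight plating, then 30 min 37 °C plus 30 min room-temperature dye loading | assay system = stable human MrgX1 HEK293 cell line | input = fifteen thousand cells per well | signal = kinetic calcium dye fluorescence, Fluo-4 NW | dosing = compound delivered in addition one of three | read-out = B-scored fluorescence response ratio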
RGS4 inh valid: RGS4 inhibitor validation. shares compounds with RGS4 block. HEK293 M3R/RGS4, carbachol calcium Fluo-4 fluorescence; carbachol added at its EC20; 0 = buffer wells, 100 = carbachol control. calcium response, % at 10 µM. 65% of 1,700 active. AID 492999;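 active = duplicate-averaged calcium response above the buffer-only control mean plus 5 SD of those controls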;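 also: integrated fluorescence ratio F max minus min over baseline F0; higher response in RGS4-induced cells means RGS4 inhibition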
RGS4 uninduced: counter-screen for RGS4 inhibitors: effect in non-induced cells; shares compounds with RGS4 block; HEK293 M3R non-induced, carbachol calcium Fluo-4; submaximal (EC20) carbachol stimulus; buffer wells 0%, carbachol control wells 100%; activity (percent), % at 10 µM; 20% of 1,900 active; AID 493000; call rule not given here;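 also: RGS4 induction absent so cells express M3R without RGS4; higher means more calcium signal and flags a non-specific hit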
RGS4 inh ctr2: second counter-screen for RGS4 inhibitors: non-induced cells without carbachol; shares compounds with RGS4 block; HEK293 M3R/RGS4 non-induced, Fluo-4 calcium, no carbachol; normalised: buffer wells 0%, carbachol wells 100%; calcium response (agonist-mode artifact), % at 10 µM; 22% of 1,900 active;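 active = duplicate-averaged calcium rise in uninduced cells above buffer wells' mean plus 5 SD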
Numbers stand for hits; i = inactive; nt = not tested or not shown. Most compounds without a hit are left out; they make up all but 3.5% or so of the library.

SMILES	RGS4 block	MrgX1 antagonist	MrgX1 PAM	RGS4 act	MrgX1 agonist	RGS4 inh valid	RGS4 uninduced	RGS4 inh ctr2
Cc1nn(-c2ccccc2)c(Cl)c1/C=N/NC(N)=O	i	i	i	i	i	nt	nt	nt
Cc1ccc(-c2cc(-c3ccc(F)cc3)c(C#N)c(N)n2)o1	i	i	i	i	27.1	i	i	i
CCn1c2ccccc2c2cc(/C=N/NC(=O)c3cc(O)cc(O)c3)ccc21	9	i	i	i	i	42%	31%	i
CC(C)(C)NC(=O)COc1ccccc1C#N	i	i	i	i	i	nt	nt	nt
Cc1ccc(-c2nn(-c3ccccc3)c3[nH]c(=O)c(CNCc4ccccc4)cc23)cc1	7	i	i	i	i	19%	i	18%
Cc1cc(NC(=O)C(C)C)ncc1NC(=O)Cc1ccccc1	i	i	i	i	i	nt	nt	nt
Cc1cc(NC(=S)Nc2ccccc2)ccc1Br	i	i	i	i	i	nt	nt	nt
CC1(C)Cc2nc(N3CCCC3)c(C#N)cc2CO1	i	i	i	i	i	nt	nt	nt
Cc1ccc(-c2csc3ncnc(N4CCN(c5ccccc5O)CC4)c23)cc1	i	i	i	i	i	nt	nt	nt
COc1cc(NS(=O)(=O)c2ccc(Nc3nc(-c4cccc([N+](=O)[O-])c4)cs3)cc2)nc(OC)n1	i	i	i	i	i	nt	30%	i
O=C(NCCCN1CCCC1)c1ccc2c(c1)N(Cc1ccccc1F)C(=O)c1ccccc1S2=O (stereo not given)	i	i	i	i	i	nt	nt	nt
CC(=O)c1cn(Cc2ccccc2)c(=O)n(Cc2ccc(F)cc2)c1=O	i	i	i	i	i	nt	nt	nt
Oc1c(Br)cc(Br)cc1C=Nc1ccc2c(c1)OCO2	i	i	i	i	i	i	i	48%
CC(=O)C1=C(O)C(=O)N(c2ccc(Br)cn2)C1c1ccc(Br)cc1 (stereo not given)	i	i	i	i	i	nt	nt	nt
CCOc1cc(CNc2ccc(S(N)(=O)=O)cc2)cc(Cl)c1OC	i	i	i	i	i	nt	nt	nt
COCCNC(=S)NN=C1CCCCCC1	i	nt	nt	i	nt	nt	nt	nt
Cc1ccc(C2=NOC(=O)/C2=C\c2ccccc2)cc1	i	i	i	i	i	nt	nt	nt
COc1ccc(NC(=O)/C(Cl)=C(/Cl)S(=O)(=O)Cc2ccc(C)cc2)cn1	12	nt	nt	i	nt	24%	i	7.5%
Clc1ccc(C2=Nn3c(nnc3-c3n[nH]c4c3CCC4)SC2)cc1	i	i	i	i	i	i	i	i
O=C(c1ccc2c(c1)OCO2)[C@@H]1[C@@H]2C(=O)N(C3CCCCC3)C(=O)[C@@H]2C2c3ccccc3C=CN21 (stereo not given in full)	i	nt	nt	i	nt	nt	nt	nt
CCOC(=O)c1sc(N2C(=O)C(O)=C(C(=O)c3ccc(C)o3)C2c2cccc([N+](=O)[O-])c2)nc1C (stereo not given)	7.3	i	i	i	i	24%	i	i
Cc1ccc(-c2cc(-c3ccc(C)o3)nc(N)c2C#N)cc1	7.05	i	i	i	i	i	i	i
COc1ccc(OC)c(-c2csc(N(CC3CCCO3)C(=O)C3CCCCC3)n2)c1 (stereo not given)	7.2	i	i	i	i	24%	i	i
CC(=O)Nc1cc(Cl)c(N=Cc2ccc(O)cc2O)cc1Cl	8.1	i	i	i	i	16%	29%	i
CCOC(=O)c1c(-c2ccc(C)o2)csc1NC(=O)CSc1nnc(C)s1	i	i	i	i	i	i	i	i
O=C(/C=C/c1cccc([N+](=O)[O-])c1)n1cnc2ccccc21	7.9	nt	nt	i	nt	19%	i	i
C=CCOc1nc2sc(C)c(C)c2c(=O)n1-c1ccccc1	6	i	i	i	i	i	i	i
